STAT1 activator: increases IFN-gamma driven STAT1 reporter signal; NIH 3T3 STAT1-luciferase reporter, luminescence; 100% = IFN-gamma alone, no compound; activation (% of control), % at 5.5 µM; 200,000 tested, 2.6% active;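 active = activation above the screen-wide mean activation plus 3 SD, cut at about 130% in these data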
STAT1 inh: STAT1 signaling inhibition | NIH 3T3 STAT1-luciferase reporter, IFN-gamma, luminescence | inhibition, % at 5.5 µM | 200,000 tested, 0.35% active | AID 920;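 active = inhibition above a set limit, the mean inhibition across all tested compounds plus 3 SD, cut at about 34% in these data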
APP 5'UTR act: APP 5'UTR luciferase reporter activation | SH-SY5Y APP 5'UTR luciferase reporter, luminescence; zero percent = DMSO vehicle wells | activation, % at 2 µM | 190,000 tested, 1% active;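 active = activation above a set limit, based on mean plus 3 SD of controls, cut at about 140% in these data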
STAT3 inh: inhibitors of IL-6 induced STAT3 signaling; U3A cells, IL-6 STAT3-luciferase reporter, luminescence; host cell line lacks STAT1; inhibition, % at 5.5 µM; 190,000 tested, 0.89% active;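 active = inhibition above the mean inhibition across all screened compounds plus 3 SD, cut at about 44% in these data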
NF-kB neuron act: compounds increasing NF-kB expression in human neuronal cells | NF-kB reporter expression; stronger effect = higher value | fold change at 12.5 µM | 190,000 tested, 1.6% active | AID 1239; in the data active = fold change above about 3.3
STAT3 act: increases IL-6 driven STAT3 reporter signal; U3A cells, IL-6 STAT3-luciferase reporter, luminescence; 100% = signal with IL-6 EC80 alone; activation (% of control), % at 5.6 µM; 190,000 tested, 0.91% active;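 active = activation above the screen-wide mean of compound activation plus 3 SD, cut at about 130% in these data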
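Material: human U3A cells carrying STAT3-luciferase construct. Measured by: reporter luminescence signal. Timing: compound 1 h, then IL-6 6 h at 37 °C.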
STAT1 activ conf: STAT1 activation, confirmation assay; shares compounds with STAT1 activator; NIH 3T3 STAT1-luciferase reporter, IFN-gamma potentiation, luminescence; 100% = IFN-gamma EC80 alone, no compound; activation (% of control), % at 5.7 µM; 1,200 tested, 97% active; AID 1262;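 active = activation above a set limit carried over from the earlier primary STAT1 screen, cut at about 140% in these data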
NFkB act: counter-screen for STAT1 activators: NF-kappaB activation; shares compounds with STAT1 activator; HEK293T NF-kB luciferase reporter, TNF-alpha stimulated, luminescence; 100% = TNF-alpha with vehicle only; activation (% of control), % at 5.7 µM; 1,200 tested, 43% active; AID 1306;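 active = activation above the mean of solvent-only control wells plus 3 SD, set per campaign, cut at about 130% in these data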;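 note: TNF-alpha given at a submaximal dose yielding about 80% of full reporter signal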
STAT3 act 2: counter-screen for STAT1 activators: human STAT3 activation; shares compounds with STAT1 activator; U3A cells STAT3-luciferase reporter, IL-6, luminescence; cells lack STAT1; 100 = IL-6 alone, no compound effect; activation (% of control), % at 5.7 µM; 1,200 tested, 46% active; AID 1316;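 active = activation above the solvent-only control well mean plus 3 SD, set per plate batch, cut at about 110% in these data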;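 note: higher means more STAT3 reporter activation so hits are non-selective activators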
A number is an active result; i = inactive; nt = not tested or not shown. An excerpt weighted towards active compounds, which were near 4.9% of everything screened.

SMILES | STAT1 activator | STAT1 inh | APP 5'UTR act | STAT3 inh | NF-kB neuron act | STAT3 act | STAT1 activ conf | NFkB act | STAT3 act 2
NC(N)=NC1=NC(=O)C(Cc2ccccc2)S1 (stereo not drawn) | i | i | i | i | i | i | nt | nt | nt
CN(C)C=NC(=O)c1cc(C(=O)c2ccc(Cl)cc2Cl)c[nH]1 | i | i | i | i | i | i | nt | nt | nt
N/C(Cc1cccc2ccccc12)=N\OC(=O)c1cccs1 | i | i | i | i | i | i | nt | nt | nt
CC(=O)c1sc(NC(=O)c2ccco2)nc1-c1ccccc1 | i | i | i | i | i | i | nt | nt | nt
C=C(C)CSc1nncn1/N=C/c1ccc(OC)cc1 | 153 | i | i | i | i | i | 165 | i | 128
CCS(=O)(=O)c1ccc2oc(SCC(=O)N3CCCCC3)nc2c1 | i | i | i | i | i | i | nt | nt | nt
Cc1nccc(-c2ccc(-n3cnc4ccccc43)cc2)n1 | i | i | nt | i | i | i | nt | nt | nt
O=C(O)c1ccc(/C=N/Nc2ccc(C(F)(F)F)cn2)cc1 | 155 | i | 138 | i | 3.9 | i | 210 | i | 124
O=C(CCc1nnc(CCCc2ccccc2)o1)N1CCCCCC1 | 153 | i | i | i | i | i | 142 | i | i
CC(=O)c1ccc(NC(=O)c2ccc(C)c(Br)c2)cc1 | 156 | i | 203 | i | 4 | i | 198 | 140 | i
Cc1ccc2[nH]c(-c3cccc(N)c3)cc2c1 | 183 | i | 152 | i | i | i | 213 | 146 | i
COc1ccc2c(c1OC)C(=O)OC2Nc1nc(-c2cc3ccccc3oc2=O)cs1 (stereo not drawn) | 182 | i | 153 | i | 6.7 | i | 195 | i | i
Cc1ccc(Nc2cc(C)nn2-c2nc(C)cc(=O)[nH]2)cc1 | 232 | i | i | i | i | i | 181 | 167 | i
COc1ccc2c(c1OC)C(=O)OC2Nc1nc(-c2ccc(-c3ccccc3)cc2)cs1 (stereo not drawn) | 181 | i | 179 | i | 11 | i | 232 | 135 | i
COc1ccc(OCC(=O)c2c(O)c3ccccc3oc2=O)cc1 | i | i | i | i | i | i | nt | nt | nt
O=C1CCCC2=C1C(c1ccsc1)CC(=O)N2c1ccccc1F (stereo not drawn) | i | i | i | i | i | i | nt | nt | nt
O=C(CSc1nc(O)c(C2CCCCC2)c(=O)[nH]1)N1CCOCC1 | i | i | i | i | i | i | nt | nt | nt
CC(C)(C)c1ccc2c(c1)C(=O)c1ccccc1C2=O | 161.5 | i | 162.5 | i | 5.27 | i | 208.9 | i | i
NCCCC[C@H](NC(=O)C1CCNCC1)c1nnc(CN)o1 | i | i | i | nt | i | nt | nt | nt | nt
O=C(/C=C/c1cn(-c2ccccc2)nc1-c1ccccc1)Nc1ccc(C(=O)O)cc1 | 152.5 | i | i | i | i | i | 147.7 | i | 114.0
CN(C)CCN(C)Cc1ccccc1Sc1cccc2ccccc12 | i | i | i | i | i | i | nt | nt | nt
COc1ccc2c(c1)Cc1sc(NC(=O)c3ccco3)nc1-2 | 188.9 | i | 186.1 | i | 3.85 | i | 199.0 | 147.4 | i
Cc1cccc(N=C/C(C(=O)C(F)(F)F)=C(\O)c2ccco2)c1 | 163 | i | i | i | 4.8 | i | 173 | i | 123
S=C(c1ccc(-c2ccc(Cl)c(Cl)c2)o1)N1CCOCC1 | 157 | i | i | i | 5.3 | i | 202 | 144 | 119
CC(C)Cc1nn2c(N)c(/C=C3\C=Nc4ccccc43)c(=O)nc2s1 | i | i | i | i | i | i | nt | nt | nt
Cc1sc2nc3ccc(N4CCCCC4)nn3c(=O)c2c1C | i | i | i | i | i | i | nt | nt | nt
Cn1/c(=N/N=C/c2ccccn2)sc2ccccc21 | 152 | i | i | i | 5.3 | i | 219 | 142 | 130

Source: PubChem (several laboratories)
